Experiments:
Assay type in all cases: functional
T47D = experiment: Growth inhibition of human T47D cells assessed as cell growth at 10 uM after 48 hrs by sulforhodamine B assay; conditions: read-out: Activity
Summary of the method: (§1)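 Single-dose NCI-60 test at 10 µM. Cells were grown in RPMI 1640 with 5% FBS and 2 mM L-glutamine, preincubated 24 h, with T0 plates TCA-fixed. Exposure was 48 h at 37 °C, 5% CO2. Cells were fixed with cold TCA (final 10%, 4 °C, 60 min), stained with SRB and read at 515 nm. Percent growth was taken relative to T0 and untreated control; negative values denote cell kill.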

TK-10 = experiment: Growth inhibition of human TK10 cells assessed as cell growth at 10 uM after 48 hrs by sulforhodamine B assay; conditions: TK-10, 48 h, read-out: Activity; summary of the method: as §1
RXF 393 = experiment: Growth inhibition of human RXF393 cells assessed as cell growth at 10 uM after 48 hrs by sulforhodamine B assay; conditions: RXF 393, 48 h, read-out: Activity
Summary of the method: (§2)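 Single-dose NCI-60 screen: adherent cells in RPMI 1640 with 5% FBS were exposed to 10 µM for 48 h at 37 °C after a 24 h preincubation. They were fixed in situ with cold TCA (10% final), stained with 0.4% SRB in 1% acetic acid, solubilized in 10 mM Tris base, and read at 515 nm. Percent growth was taken relative to time-zero and control plates.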

ACHN = experiment: Growth inhibition of human ACHN cells assessed as cell growth at 10 uM after 48 hrs by sulforhodamine B assay; conditions: read-out: Activity
Summary of the method: (§3)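 NCI-60 single-dose screen at 10 µM: cells in RPMI 1640 with 5% FBS, preincubated 24 h, then exposed 48 h at 37 °C. TCA fixation (16% final for suspension cells), SRB staining, absorbance 515 nm. Percent growth relative to time-zero and untreated control plates; negative values indicate cell kill.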

OVCAR-5 [1] = experiment: Growth inhibition of human OVCAR5 cells assessed as cell growth at 10 uM after 48 hrs by sulforhodamine B assay; conditions: OVCAR-5, 48 h, read-out: Activity; summary of the method: as §2
MDA-MB-435 = experiment: Growth inhibition of human MDA-MB-435 cells assessed as cell growth at 10 uM after 48 hrs by sulforhodamine B assay; conditions: MDA-MB-435, 48 h, read-out: Activity; summary of the method: as §2
Malme-3M = experiment: Growth inhibition of human MALME-3M cells assessed as cell growth at 10 uM after 48 hrs by sulforhodamine B assay; conditions: read-out: Activity; summary of the method: as §2
SW-620 = experiment: Growth inhibition of human SW620 cells assessed as cell growth at 10 uM after 48 hrs by sulforhodamine B assay; conditions: SW-620, 48 h, read-out: Activity; summary of the method: as §1
HT-29 [2] = experiment: Growth inhibition of human HT-29 cells assessed as cell growth at 10 uM after 48 hrs by sulforhodamine B assay; conditions: HT-29, 48 h, read-out: Activity; summary of the method: as §3
[3] = Growth inhibition of human HCC2998 cells assessed as cell growth at 10 uM after 48 hrs by sulforhodamine B assay; conditions: HCC 2998, 48 h, read-out: Activity; summary of the method: as §3
NCI-H460 = experiment: Growth inhibition of human NCI-H460 cells assessed as cell growth at 10 uM after 48 hrs by sulforhodamine B assay; conditions: NCI-H460, 48 h, read-out: Activity; summary of the method: as §2
NCI-H322M = experiment: Growth inhibition of human NCI-H322M cells assessed as cell growth at 10 uM after 48 hrs by sulforhodamine B assay; conditions: read-out: Activity; summary of the method: as §2
NCI-H226 = experiment: Growth inhibition of human NCI-H226 cells assessed as cell growth at 10 uM after 48 hrs by sulforhodamine B assay; conditions: NCI-H226, 48 h, read-out: Activity; summary of the method: as §2
A549 = experiment: Growth inhibition of human A549/ATCC cells assessed as cell growth at 10 uM after 48 hrs by sulforhodamine B assay; conditions: A549, 48 h, read-out: Activity; summary of the method: as §3
SR = experiment: Growth inhibition of human SR cells assessed as cell growth at 10 uM after 48 hrs by sulforhodamine B assay; conditions: read-out: Activity
Summary of the method: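 Suspension line in RPMI 1640 with 5% FBS, single 10 µM dose for 48 h. Settled cells were fixed with TCA (final 16%), then SRB-stained and read at 515 nm. Percent growth was taken versus T0 and control; negative values denote cytotoxicity.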

MDA-MB-468 = experiment: Growth inhibition of human MDA-MB-468 cells after 48 hrs by sulforhodamine B assay; conditions: MDA-MB-468, 48 h
Summary of the method: (§4)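 NCI-60 panel cells grown in RPMI 1640 with 5% FBS and 2 mM L-glutamine, seeded at 5000–40,000 cells/well and preincubated 24 h. Five 10-fold dilutions (0.001–100 µM) from DMSO stocks were added for 48 h at 37 °C. Adherent cells were fixed with cold TCA (10% final) for 60 min at 4 °C, stained with 0.4% SRB, and read at 515 nm. GI50 was set where 100×(T−T0)/(C−T0)=50.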

BT-549 = experiment: Growth inhibition of human BT549 cells after 48 hrs by sulforhodamine B assay; conditions: BT-549, 48 h
Summary of the method: (§5)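 NCI-60 screen: cells in RPMI 1640 with 5% FBS and 2 mM glutamine, 5000–40,000 cells/well, preincubated 24 h. Five concentrations (10-fold dilutions; 100 to 0.001 µM) applied for 48 h at 37 °C. TCA fixation, SRB stain, absorbance at 515 nm. Time-zero plates included; GI50 where 100×(T−T0)/(C−T0)=50.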

786-0 = experiment: Growth inhibition of human 786-0 cells after 48 hrs by sulforhodamine B assay; conditions: 786-0, 48 h; summary of the method: as §5
OVCAR-5 [4] = experiment: Growth inhibition of human OVCAR5 cells after 48 hrs by sulforhodamine B assay; conditions: OVCAR-5, 48 h; summary of the method: as §4
OVCAR-4 = experiment: Growth inhibition of human OVCAR4 cells after 48 hrs by sulforhodamine B assay; conditions: OVCAR-4, 48 h; summary of the method: as §4
OVCAR-3 = experiment: Growth inhibition of human OVCAR3 cells after 48 hrs by sulforhodamine B assay; conditions: OVCAR-3, 48 h; summary of the method: as §4
HT-29 [5] = experiment: Growth inhibition of human HT-29 cells after 48 hrs by sulforhodamine B assay; conditions: HT-29, 48 h; summary of the method: as §5
[6] = Growth inhibition of human HCC2998 cells after 48 hrs by sulforhodamine B assay; conditions: HCC 2998, 48 h; summary of the method: as §5
HOP-92 [7] = experiment: Growth inhibition of human HOP92 cells after 48 hrs by sulforhodamine B assay; conditions: HOP-92, 48 h; summary of the method: as §5
[8] = Growth inhibition of human EKVX cells after 48 hrs by sulforhodamine B assay; summary of the method: as §5
HOP-92 [9] = experiment: Growth inhibition of human HOP92 cells assessed as cell growth at 10 uM after 48 hrs by sulforhodamine B assay; conditions: HOP-92, 48 h, read-out: Activity; summary of the method: as §3
K562 = experiment: Growth inhibition of human K562 cells assessed as cell growth at 10 uM after 48 hrs by sulforhodamine B assay; conditions: K562, 48 h, read-out: Activity; summary of the method: as §3

SMILES	growth at 10 µM (T47D) [%]	growth at 10 µM (TK-10) [%]	growth at 10 µM (RXF 393) [%]	growth at 10 µM (ACHN) [%]	growth at 10 µM (OVCAR-5 [1]) [%]	growth at 10 µM (MDA-MB-435) [%]	growth at 10 µM (Malme-3M) [%]	growth at 10 µM (SW-620) [%]	growth at 10 µM (HT-29 [2]) [%]	growth at 10 µM [3] [%]	growth at 10 µM (NCI-H460) [%]	growth at 10 µM (NCI-H322M) [%]	growth at 10 µM (NCI-H226) [%]	growth at 10 µM (A549) [%]	growth at 10 µM (SR) [%]	GI50 (MDA-MB-468) [µM]	GI50 (BT-549) [µM]	GI50 (786-0) [µM]	GI50 (OVCAR-5 [4]) [µM]	GI50 (OVCAR-4) [µM]	other results
CC(C)=CCC/C(C)=C/CC/C(C)=C/CC[C@]1(C)CCc2c3c(cc(C)c2O1)OCN(CCCCCCO)C3	-51.6	88.4	-95.6	-39.7	33.4	-48.1	-50.2	-66.3	-25.8	-89.1	-15.7	-61	92.5	-34.7	-38	0.629	6.15	1.74	2.55	0.518	GI50 (OVCAR-3): 0.702 µM; GI50 (HT-29 [5]): 0.72 µM; GI50 [6]: 0.663 µM; GI50 (HOP-92 [7]): 1.05 µM; GI50 [8]: 5.31 µM
CC(C)=CCC/C(C)=C/CC/C(C)=C/CC[C@]1(C)CCc2c3c(c(C)c(C)c2O1)OCN(CCCCCCO)C3	8.28	97.9	22.4	68.6	39	22.1	85.7	-29.4	17.4	-63.7	2.49	69.5	97.3	38.9	-34.8	2.61	4.18	2.79	2.76	2.49	GI50 (OVCAR-3): 2.82 µM; GI50 (HT-29 [5]): 3.04 µM; GI50 [6]: 2.62 µM; GI50 (HOP-92 [7]): 1.89 µM; GI50 [8]: 2.66 µM
CC(C)=CCC/C(C)=C/CC/C(C)=C/CC[C@]1(C)CCc2c3c(cc(C)c2O1)OCN(CCCCO)C3	-7.14	88.4	-96.3	-57.1	6.91	-31.8	51.2	-79.7	2.06	-88.7	-20.4	48.5	99.3	-37.7	-40.9	15.1	20.2	15.5	17.3	16.4	GI50 (OVCAR-3): 17.2 µM; GI50 (HT-29 [5]): 8.33 µM; GI50 [6]: 9.78 µM; GI50 (HOP-92 [7]): 10.1 µM; GI50 [8]: 19.6 µM
CC(C)=CCC/C(C)=C/CC/C(C)=C/CC[C@]1(C)CCc2c3c(c(C)c(C)c2O1)OCN(CCCCCCCCO)C3	56.1	93.5	-10.7	79.6	72.8	-21.4	71.7	10.1	31.1	-87	9.26	65.3	91.6	20.2	-37.8	2.57	3.39	2.72	2.83	2.81	GI50 (OVCAR-3): 2.79 µM; GI50 (HT-29 [5]): 3.26 µM; GI50 [6]: 2.73 µM; GI50 (HOP-92 [7]): 2.17 µM; GI50 [8]: 3.04 µM
CC(C)=CCC/C(C)=C/CC/C(C)=C/CC[C@]1(C)CCc2c3c(cc(C)c2O1)OCN(CCCO)C3	-22.1	75.9	-90.5	42.5	40.4	-24	110	-92.1	-76.7	-82.9	-75.1	-62.1	98.7	-35.9	-32.1	1.56	2	1.86	1.77	1.64	growth at 10 µM (HOP-92 [9]): 63.1%; growth at 10 µM (K562): -33.4%; GI50 (OVCAR-3): 2.11 µM; GI50 (HT-29 [5]): 1.78 µM; GI50 [6]: 1.74 µM; GI50 (HOP-92 [7]): 1.46 µM; GI50 [8]: 5.11 µM

From ChEMBL document CHEMBL2380254, “Optimization of tocotrienols as antiproliferative and antimigratory leads” (Eur J Med Chem, 2013)
